Active and inactive are the calls of the source. No cut-off for these calls is given here.
How the values were obtained:
[1] = Partition coefficient, log P of the compound; format: physicochemical; settings: octanol/water
HL-60 [2] = assay: Selectivity index, ratio of CC50 for human normal cells to CC50 for human HL60 cells; format: functional
Procedure, shortened: (§1)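 The index is the average CC50 toward the three normal cell types (HGF, HPC, HPLF) divided by the CC50 toward the indicated malignant line.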

Mus musculus [3] = assay: Toxicity in mouse assessed as induction of mortality at 30 to 300 mg/kg, ip; format: organism-based; set-up: dose 30-300 mg/kg, route intraperitoneal; settings: in vivo
[4] = Cytotoxicity against human HPC cells after 24 hrs; format: cell-based; settings: hpc, 24 h
Procedure, shortened: (§2)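 Cells (HGF gingival fibroblasts, HPC pulp cells, HPLF periodontal ligament fibroblasts, HSC-2 and HSC-4 squamous carcinoma, HL-60 promyelocytic leukemia) were exposed to graded concentrations for 24 h, up to a maximum of 400 μM. CC50 is the concentration reducing viable cell number by 50%, taken from dose–response curves. Values are from duplicate determinations differing by less than 5%.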

HSC-2 [5] = assay: Cytotoxicity against human HSC2 cells after 24 hrs; format: functional; settings: HSC-2, 24 h; procedure, shortened: as §2
HL-60 [6] = assay: Cytotoxicity against human HL60 cells after 24 hrs; format: functional; settings: HL-60, 24 h; procedure, shortened: as §2
HSC-2 [7] = assay: Selectivity index, ratio of CC50 for human normal cells to CC50 for human HSC2 cells; format: functional; procedure, shortened: as §1
HSC-2 [8] = assay: Induction of apoptosis in human HSC2 cells assessed as caspase-3 activation; format: functional, cell-based
Procedure, shortened: (§3)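 HL-60 and HSC-2 cells were incubated with compound for 5 h, then caspase-3 activation was measured. The positive control was UV irradiation (6 J/m²/min for 1 min) followed by 3 h incubation. Bars show mean ± SD, n = 3.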

HSC-4 [9] = assay: Cytotoxicity against human HSC4 cells after 24 hrs; format: functional; settings: HSC-4, 24 h; procedure, shortened: as §2
HL-60 [10] = assay: Induction of apoptosis in human HL60 cells assessed as caspase-3 activation; format: functional, cell-based; procedure, shortened: as §3
HSC-4 [11] = assay: Selectivity index, ratio of CC50 for human normal cells to CC50 for human HSC4 cells; format: functional; procedure, shortened: as §1
[12] = Cytotoxicity against human HGF cells after 24 hrs; format: cell-based; settings: hgf, 24 h; procedure, shortened: as §2
HSC-2 [13] = assay: Induction of internucleosomal DNA fragmentation in human HSC2 cells after 6 hrs; format: functional, cell-based
Procedure, shortened: (§4)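 HL-60 and HSC-2 cells were incubated with compound for 6 h. Internucleosomal DNA fragmentation was then examined against a DNA molecular-weight marker.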

[14] = Cytotoxicity against human HPLF cells after 24 hrs; format: cell-based; settings: hplf, 24 h; procedure, shortened: as §2
HL-60 [15] = assay: Induction of internucleosomal DNA fragmentation in human HL60 cells after 6 hrs; format: functional, cell-based; procedure, shortened: as §4
Mus musculus [16] = organism: Mus musculus; assay: Toxicity in mouse; format: organism-based; settings: in vivo
Procedure, shortened: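 Neurotoxicity was recorded as the number of affected mice per number treated at each dose. Testing was run under National Institute of Neurological Disorders and Stroke screening protocols.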

Mus musculus [17] = assay: Neurotoxicity in mouse assessed at 30 to 300 mg/kg, ip after 0.5 hrs; format: toxicity, organism-based; set-up: dose 30-300 mg/kg, route intraperitoneal; settings: in vivo
Procedure, shortened: (§5)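 Mice received 30, 100 or 300 mg/kg intraperitoneally and were examined at 0.5 and 4 h for mortality and neurological deficit, following NINDS screening protocols. Results were recorded as the number of mice showing a deficit over the number treated per dose.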

Mus musculus [18] = assay: Neurotoxicity in mouse assessed at 30 to 300 mg/kg, ip after 4 hrs; format: toxicity, organism-based; set-up: dose 30-300 mg/kg, route intraperitoneal; settings: in vivo; procedure, shortened: as §5

| SMILES | logP [1] | Selectivity Index (HL-60 [2]) | Activity (Mus musculus [3]) | CC50 [4] [µM] | CC50 (HSC-2 [5]) [µM] | CC50 (HL-60 [6]) [µM] | Selectivity Index (HSC-2 [7]) | Activity (HSC-2 [8]) | CC50 (HSC-4 [9]) [µM] | Activity (HL-60 [10]) | Selectivity Index (HSC-4 [11]) | CC50 [12] [µM] | Activity (HSC-2 [13]) | CC50 [14] [µM] | Activity (HL-60 [15]) | Activity (Mus musculus [16]) [mg/kg] | Activity (Mus musculus [17]) | Activity (Mus musculus [18]) |
| --- | --- | --- | --- | --- | --- | --- | --- | --- | --- | --- | --- | --- | --- | --- | --- | --- | --- | --- |
| O=C1/C(=C/c2ccc(Cl)cc2)CCC/C1=C\c1ccccc1[N+](=O)[O-] | 5.38 | >53 | Non-toxic | 400 | 3.7 | 7.6 | >108 | inactive | 6.1 | Active | >66 | > 400 | inactive | > 400 | Active |  |  |  |
| N[C@@H](Cc1ccc(N(CCCl)CCCl)cc1)C(=O)O |  |  |  |  |  |  |  |  |  |  |  |  |  |  |  | 4 |  |  |
| O=C1/C(=C/c2ccccc2)CCC/C1=C\c1ccccc1[N+](=O)[O-] | 4.7 | 12 | Non-toxic | 16 | 3.8 | 3.7 | 12 |  | 3.2 |  | 14 | 93 |  | 26 |  |  | Non-toxic | Non-toxic |
